Test system: healthy male subjects
Assay: Pharmaco-EEG
Type: in vivo, human
Conditions: 12-hour post-dose period
Procedure, shortened: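 Continuous EEG was recorded from 21 electrodes placed by the 10–20 system, with mastoid electrodes replacing the earlobe ones. Recordings followed IPEG guidelines, twice pre-dose and at 0.5–10 h post-dose. Power spectra for Fz-Cz and Pz-O derivations were split into bands to give total band power (μV). Values were ln-transformed, analysed by MMRM over 12 h against pooled placebo, and back-transformed.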

## CN1CCC23CCCCC2C1Cc1ccc(C(N)=O)cc13 (stereo not drawn) [ALKS 7119, (9α, 13α)‐17‐methylmorphinan‐3‐carboxamide]
75 mg single oral dose
  Theta-power Pz-Oz, LSM CFB: 0.12 Hz
  Theta-power Pz-Oz, estimate of difference compared to placebo: 0.05 [−0.20, 0.28] P = .69 Hz
100 mg single oral dose
  Alpha-power Fz-Cz, LSM CFB: 0.06 Hz
  Alpha-power Pz-Oz, LSM CFB: 0.12 Hz
  Alpha-power Pz-Oz, estimate of difference compared to placebo: 0.02 [−0.23, 0.28] P = .85 Hz
  Beta-power Fz-Cz, LSM CFB: 0.08 Hz
  Beta-power Fz-Cz, estimate of difference compared to placebo: −0.03 [−0.25, 0.19] P = .77 Hz
  Beta-power Pz-Oz, LSM CFB: 0.25 Hz
  Beta-power Pz-Oz, estimate of difference compared to placebo: 0.12 [−0.07, 0.32] P = .22 Hz
  Delta-power Fz-Cz, LSM CFB: −0.03 Hz
  Delta-power Fz-Cz, estimate of difference compared to placebo: −0.13 [−0.34, 0.08] P = .22 Hz
  Delta-power Pz-Oz, LSM CFB: 0.08 Hz
  Delta-power Pz-Oz, estimate of difference compared to placebo: 0.02 [−0.21, 0.25] P = .89 Hz
  Gamma-power Fz-Cz, LSM CFB: 0.1 Hz
  Gamma-power Fz-Cz, estimate of difference compared to placebo: <−0.01 [−0.20, 0.21] P = .99 Hz
  Gamma-power Pz-Oz, LSM CFB: 0.27 Hz
  Gamma-power Pz-Oz, estimate of difference compared to placebo: 0.06 [−0.19, 0.32] P = .63 Hz
  Theta-power Fz-Cz, LSM CFB: 0.03 Hz
  Theta-power Fz-Cz, estimate of difference compared to placebo: −0.04 [−0.27, 0.19] P = .72 Hz
  Theta-power Pz-Oz, LSM CFB: 0.14 Hz
  Theta-power Pz-Oz, estimate of difference compared to placebo: 0.08 [−0.16, 0.30] P = .56 Hz
125 mg single oral dose
  Alpha-power Fz-Cz, LSM CFB: 0.05 Hz
  Alpha-power Fz-Cz, estimate of difference compared to placebo: −0.17 [−1.24,‐.89] P = .75 Hz
  Alpha-power Pz-Oz, LSM CFB: 0.11 Hz
  Alpha-power Pz-Oz, estimate of difference compared to placebo: 0.01 [−0.25, 0.27] P = .93 Hz
  Beta-power Fz-Cz, LSM CFB: 0.12 Hz
  Beta-power Fz-Cz, estimate of difference compared to placebo: 0.01 [−0.21, 0.23] P = .93 Hz
  Beta-power Pz-Oz, LSM CFB: 0.14 Hz
  Beta-power Pz-Oz, estimate of difference compared to placebo: 0.02 [−0.18, 0.22] P = .87 Hz
  Delta-power Fz-Cz, LSM CFB: 0.09 Hz
  Delta-power Fz-Cz, estimate of difference compared to placebo: −0.01 [0.22, 0.20] P = .90 Hz
  Delta-power Pz-Oz, LSM CFB: 0.22 Hz
  Delta-power Pz-Oz, estimate of difference compared to placebo: 0.15 [−0.08, 0.39] P = .19 Hz
  Gamma-power Fz-Cz, LSM CFB: 0.12 Hz
  Gamma-power Fz-Cz, estimate of difference compared to placebo: 0.02 [−0.18, 0.22] P = .85 Hz
  Gamma-power Pz-Oz, LSM CFB: 0.12 Hz
  Gamma-power Pz-Oz, estimate of difference compared to placebo: −0.09 [−0.35, 0.17] P = .49 Hz
  Theta-power Fz-Cz, LSM CFB: 0.1 Hz
  Theta-power Fz-Cz, estimate of difference compared to placebo: 0.03 [−0.20, 0.25] P = .82 Hz
  Theta-power Pz-Oz, LSM CFB: 0.15 Hz
  Theta-power Pz-Oz, estimate of difference compared to placebo: 0.08 [−0.15, 0.31] P = .50 Hz
150 mg single oral dose
  Alpha-power Fz-Cz, LSM CFB: 0.15 Hz
  Alpha-power Pz-Oz, LSM CFB: −0.07 Hz
  Alpha-power Pz-Oz, estimate of difference compared to placebo: −0.17 [−0.43, 0.09] P = .19 Hz
  Beta-power Fz-Cz, LSM CFB: 0.11 Hz
  Beta-power Fz-Cz, estimate of difference compared to placebo: −0.01 [−0.22, 0.22] P = .97 Hz
  Beta-power Pz-Oz, LSM CFB: −0.07 Hz
  Beta-power Pz-Oz, estimate of difference compared to placebo: −0.19 [−0.39, 0.01] P = .06 Hz
  Delta-power Fz-Cz, LSM CFB: −0.08 Hz
  Delta-power Fz-Cz, estimate of difference compared to placebo: −0.19 [−0.41, 0.03] P = .08 Hz
  Delta-power Pz-Oz, LSM CFB: 0.02 Hz
  Delta-power Pz-Oz, estimate of difference compared to placebo: −0.04 [−0.27, 0.19] P = .71 Hz
  Gamma-power Fz-Cz, LSM CFB: 0.14 Hz
  Gamma-power Fz-Cz, estimate of difference compared to placebo: 0.04 [−0.16, 0.24] P = .71 Hz
  Gamma-power Pz-Oz, LSM CFB: 0.09 Hz
  Gamma-power Pz-Oz, estimate of difference compared to placebo: −0.12 [−0.37, 0.14] P = .37 Hz
  Theta-power Fz-Cz, LSM CFB: 0 Hz
  Theta-power Fz-Cz, estimate of difference compared to placebo: −0.07 [−0.31, 0.16] P = .54 Hz
  Theta-power Pz-Oz, LSM CFB: 0 Hz
  Theta-power Pz-Oz, estimate of difference compared to placebo: −0.07 [−0.31, 0.16] P = .53 Hz
175 mg single oral dose
  Alpha-power Fz-Cz, LSM CFB: 0.02 Hz
  Alpha-power Fz-Cz, estimate of difference compared to placebo: −0.15 [−1.19, 0.9] P = .78 Hz
  Alpha-power Pz-Oz, LSM CFB: −0.02 Hz
  Alpha-power Pz-Oz, estimate of difference compared to placebo: −0.12 [−0.37, 0.14] P = .36 Hz
  Beta-power Fz-Cz, LSM CFB: 0.08 Hz
  Beta-power Fz-Cz, estimate of difference compared to placebo: −0.04 [−0.26, 0.18] P = .73 Hz
  Beta-power Pz-Oz, LSM CFB: 0.01 Hz
  Beta-power Pz-Oz, estimate of difference compared to placebo: −0.12 [−0.32, 0.08] P = .24 Hz
  Delta-power Fz-Cz, LSM CFB: 0.09 Hz
  Delta-power Fz-Cz, estimate of difference compared to placebo: −0.01 [−0.23, 0.20] P = .91 Hz
  Delta-power Pz-Oz, LSM CFB: −0.07 Hz
  Delta-power Pz-Oz, estimate of difference compared to placebo: −0.13 [−0.36, 0.11] P = .26 Hz
  Gamma-power Fz-Cz, LSM CFB: 0.16 Hz
  Gamma-power Fz-Cz, estimate of difference compared to placebo: 0.06 [−0.14, 0.26] P = .57 Hz
  Gamma-power Pz-Oz, LSM CFB: 0.03 Hz
  Gamma-power Pz-Oz, estimate of difference compared to placebo: −0.18 [−0.43, 0.08] P = .17 Hz
  Theta-power Fz-Cz, LSM CFB: 0.08 Hz
  Theta-power Pz-Oz, LSM CFB: −0.07 Hz
  Theta-power Pz-Oz, estimate of difference compared to placebo: −0.14 [−0.37, 0.10] P = .25 Hz
200 mg single oral dose
  Alpha-power Fz-Cz, LSM CFB: 0.01 Hz
  Alpha-power Fz-Cz, estimate of difference compared to placebo: −0.28 [−1.39, 0.82] P = .61 Hz
  Alpha-power Pz-Oz, LSM CFB: 0.24 Hz
  Alpha-power Pz-Oz, estimate of difference compared to placebo: 0.14 [−0.11, 0.40] P = .27 Hz
  Beta-power Fz-Cz, LSM CFB: 0.07 Hz
  Beta-power Fz-Cz, estimate of difference compared to placebo: −0.05 [−0.27, 0.17] P = .67 Hz
  Beta-power Pz-Oz, LSM CFB: 0.2 Hz
  Beta-power Pz-Oz, estimate of difference compared to placebo: 0.07 [−0.12, 0.27] P = .46 Hz
  Delta-power Fz-Cz, LSM CFB: 0.02 Hz
  Delta-power Fz-Cz, estimate of difference compared to placebo: −0.08 [−0.29, 0.13] P = .45 Hz
  Delta-power Pz-Oz, LSM CFB: 0.26 Hz
  Delta-power Pz-Oz, estimate of difference compared to placebo: 0.20 [−0.04, 0.43] P = .10 Hz
  Gamma-power Fz-Cz, LSM CFB: 0.21 Hz
  Gamma-power Fz-Cz, estimate of difference compared to placebo: 0.11 [−0.09, 0.31] P = .29 Hz
  Gamma-power Pz-Oz, LSM CFB: 0.31 Hz
  Gamma-power Pz-Oz, estimate of difference compared to placebo: 0.11 [−0.15, 0.36] P = .40 Hz
  Theta-power Fz-Cz, LSM CFB: 0.07 Hz
  Theta-power Pz-Oz, LSM CFB: 0.25 Hz
  Theta-power Pz-Oz, estimate of difference compared to placebo: 0.18 [−0.05, 0.41] P = .13 Hz
